Test results taken from ChEMBL document CHEMBL2157982, “Synthesis and structure-activity relationships of 8-substituted-2-aryl-5-alkylaminoquinolines: Potent, orally active corticotropin-releasing factor-1 receptor antagonists” (Bioorg Med Chem, 2012).
Converted amounts (≈) assume the structure as drawn. The source made the active and inactive calls. The calls are words filed in the database; no cut-off is given here.

Legend:
[1] = molecular target: T1, Corticotropin-releasing factor receptor 1 (Homo sapiens, UniProt P34998); test: Displacement of [125I]-CRF from human CRF1 receptor expressed in HEK293 cells after 2 hrs by scintillation counting; assay type: cell-based
T1 sequence (P34998 whole entry): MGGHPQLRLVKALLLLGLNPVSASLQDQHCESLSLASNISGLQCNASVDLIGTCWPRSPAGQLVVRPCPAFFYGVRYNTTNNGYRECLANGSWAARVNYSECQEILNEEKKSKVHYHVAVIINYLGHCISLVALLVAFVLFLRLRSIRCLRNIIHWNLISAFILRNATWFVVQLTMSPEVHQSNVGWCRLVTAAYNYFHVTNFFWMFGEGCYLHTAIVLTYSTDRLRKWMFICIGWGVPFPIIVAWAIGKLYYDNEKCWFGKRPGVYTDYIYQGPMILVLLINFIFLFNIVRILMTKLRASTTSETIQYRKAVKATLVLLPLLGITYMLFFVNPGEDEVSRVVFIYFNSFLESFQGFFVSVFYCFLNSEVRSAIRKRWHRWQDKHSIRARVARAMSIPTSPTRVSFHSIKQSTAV
Procedure, shortened: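 Scintillation proximity assay using HEK293/human CRF1 membranes (5 µg/well), WGA-coated SPA beads (1 mg/well) and 0.1 nM [125I] human/rat CRF. Buffer: PBS-type salts, 10 mM MgCl2, 2 mM EGTA, 1.5% BSA, protease inhibitors, pH 7.0. Incubated over 2 h at room temperature, then centrifuged and counted. Nonspecific binding defined with 0.4 µM sauvagine. IC50 from concentration-response curve of % total specific binding.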

[2] = molecular target: T1, Corticotropin-releasing factor receptor 1; test: Antagonist activity at human CRF1 receptor expressed in HEK293 cells assessed as inhibition of CRF-induced intracellular cAMP production preincubated for 30 mins before CRF addition measured after 30 mins by enzyme immunoassay; assay type: functional, cell-based
[3] = Aqueous solubility of the compound in Dulbecco's phosphate-buffered saline at pH 7.4 by high-throughput HPLC method; assay type: physicochemical
Procedure, shortened: (§1)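 A 10 mM DMSO stock of compound was diluted 1:100 into buffer in a filter plate and shaken 15 min at room temperature, then filtered. Filtrate analysed by reverse-phase HPLC-UV against an external DMSO standard. Buffers: pH 1.2 HCl/NaCl; pH 5 and 9 Britton–Robinson (acetate/phosphate/borate with KCl, NaOH-adjusted); pH 7.4 Dulbecco's PBS.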

[4] = Solubility of the compound in HCl/NaCl at pH 1.2 by high-throughput HPLC method; assay type: physicochemical; conditions: HCl/NaCl solution; procedure, shortened: as §1
[5] = Dissociation constant, pKa of the compound; assay type: physicochemical
[6] = Solubility of the compound in Britton-Robinson buffer at pH 5 by high-throughput HPLC method; assay type: physicochemical; procedure, shortened: as §1
[7] = Solubility of the compound in Britton-Robinson buffer at pH 9 by high-throughput HPLC method; assay type: physicochemical; procedure, shortened: as §1
[8] = test system: Rattus norvegicus; test: Inhibition of CRF-induced ACTH release in Fischer 344 rat plasma at 30 mg/kg, po administered 60 mins before CRF challenge by RIA; assay type: functional, organism-based; parameters: dose 30 mg/kg
Procedure, shortened: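 Male Fischer 344 rats (152–177 g) dosed orally 1 h before subcutaneous CRF at 10 µg/kg; controls got vehicle 5% DMSO/5% Cremophor/90% saline. Trunk blood taken 30 min after CRF into EDTA and spun. Plasma ACTH measured in duplicate by immunoradiometric kit against ACTH standard curve. n = 5–6 rats; mean ± S.E.M.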

[9] = test system: Mus musculus; test: Anxiolytic activity in po dosed BALB/c mouse assessed as increase in time spent on illuminated box administered 60 mins before test measured for 5 mins by light-dark test; assay type: functional, organism-based
Procedure, shortened: (§2)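 Male BALB/c mice, n = 10/group, dosed orally 1 h before test. Animals were habituated to 10 lx for at least 2 h (room at 150 lx) and placed in the dark compartment at start. Observed for 5 min, scoring time in the illuminated box and number of tunnel crossings. Mean ± S.E.M., Dunnett test versus vehicle.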

[10] = test system: Mus musculus; test: Anxiolytic activity in po dosed BALB/c mouse assessed as increase in number of tunnel crossings administered 60 mins before test measured for 5 mins by light-dark test; assay type: functional, organism-based; procedure, shortened: as §2
[11] = Half life in Fischer 344 rat at 3 mg/kg, iv; assay type: ADME, organism-based; parameters: dose 3 mg/kg, route intravenous; conditions: in vivo
Procedure, shortened: (§3)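 Fasted F344 rats (n = 3 per dose, 189.4–205.9 g) received 3 mg/kg iv in 5% EtOH-0.02 mol/L HCl/5% glucose, or 10 mg/kg po in 5% DMSO/5% Cremophor EL/HCl/water. Blood sampled at 0.083 h (iv only), then 0.25–8 h. Brain taken 1 h after po dosing and homogenized. Samples protein-precipitated with imipramine internal standard and quantified by LC–MS/MS (ESI+). Mean ± SEM.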

[12] = test system: Rattus norvegicus; test: AUC (infinity) in Fischer 344 rat at 3 mg/kg, iv; assay type: ADME, organism-based, Plasma; parameters: time infinity, dose 3 mg/kg, route intravenous; conditions: in vivo
Procedure, shortened: (§4)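 Fasted F344 rats (n = 3 per dose, 189.4–205.9 g). iv: 3 mg kg−1 given as 3 mg mL−1 in 5% ethanol-0.02 mol L−1 HCl/5% glucose. p.o.: 10 mg kg−1 given as 2 mg mL−1 in 5% DMSO/5% Cremophor EL/equivalent HCl/H2O. Blood sampled at 0.083 h (iv only), then 0.25, 0.5, 1, 2, 4, 6 and 8 h. Plasma extracted with MeOH/MeCN containing imipramine internal standard and measured by positive-ESI LC–MS/MS. Results given as mean ± SEM.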

[13] = Volume of distribution at steady state in Fischer 344 rat at 3 mg/kg, iv; assay type: ADME, organism-based; parameters: dose 3 mg/kg, route intravenous; conditions: in vivo, read-out: Vdss; procedure, shortened: as §3
[14] = Total blood clearance in Fischer 344 rat at 3 mg/kg, iv; assay type: ADME, organism-based; parameters: dose 3 mg/kg, route intravenous; conditions: whole blood; procedure, shortened: as §3
[15] = Cmax in Fischer 344 rat at 10 mg/kg, po; assay type: ADME, organism-based; parameters: dose 10 mg/kg, route oral; conditions: in vivo; procedure, shortened: as §3
[16] = Tmax in Fischer 344 rat at 10 mg/kg, po; assay type: ADME, organism-based; parameters: dose 10 mg/kg, route oral; conditions: in vivo; procedure, shortened: as §3
[17] = test system: Rattus norvegicus; test: AUC (infinity) in Fischer 344 rat at 10 mg/kg, po; assay type: ADME, organism-based, Plasma; parameters: time infinity, dose 10 mg/kg, route oral; conditions: in vivo; procedure, shortened: as §4
[18] = Oral bioavailability in Fischer 344 rat at 10 mg/kg; assay type: ADME, organism-based; conditions: in vivo; procedure, shortened: as §3
[19] = Ratio of drug level in brain to plasma in Fischer 344 rat at 10 mg/kg, po after 1 hr; assay type: ADME, organism-based; parameters: dose 10 mg/kg, route oral; conditions: brain and plasma, read-out: BPR; procedure, shortened: as §3
[20] = test system: Mus musculus; test: Anxiolytic activity in BALB/c mouse assessed as increase in time spent on illuminated box at 30 mg/kg, po administered 60 mins before test measured for 5 mins by light-dark test; assay type: functional, organism-based; parameters: dose 30 mg/kg; procedure, shortened: as §2
[21] = test system: Mus musculus; test: Anxiolytic activity in po dosed BALB/c mouse assessed as increase in number of tunnel crossings at 30 mg/kg, po administered 60 mins before test measured for 5 mins by light-dark test; assay type: functional, organism-based; parameters: dose 30 mg/kg; procedure, shortened: as §2

Row | IC50 [1] [nM] | IC50 [2] [nM] | solubility [3] [µM] | SMILES | also measured
1 | 118 | 75 | 4.6 (≈ 1.97 µg/mL) | CCN(CC)c1ccc(OC)c2nc(-c3c(OC)cc(COC)cc3OC)c(F)cc12 | 
2 |  |  | < 0.2 | CCN(CC)c1ccc(C)c2nc(-c3c(OC)cc(COC)cc3OC)ccc12 | 
3 | 202 | 332 | 38.2 (≈ 15.7 µg/mL) | CCN(CC)c1ccc(OC)c2nc(-c3c(OC)cc(COC)cc3OC)ccc12 | 
4 |  |  | < 0.2 | CCN(CC)c1ccc(C)c2nc(-c3c(OC)cc(COC)cc3OC)c(F)cc12 | 
5 | 226 | 67 | 10.5 (≈ 4.33 µg/mL) | CCN(CC)c1ccc(F)c2nc(-c3c(OC)cc(COC)cc3OC)c(C)cc12 | 
6 | 62 | 28 | < 0.2 | CCN(CC)c1ccc(Cl)c2nc(-c3c(OC)cc(COC)cc3OC)c(C)cc12 | 
7 | 392 |  | 89.4 (≈ 40.6 µg/mL) | CCN(CCOC)c1ccc(OC)c2nc(-c3c(OC)cc(COC)cc3OC)c(C)cc12 | 
8 | 414 |  | < 0.2 | CCN(CC)c1ccc(C(F)F)c2nc(-c3c(OC)cc(COC)cc3OC)c(C)cc12 | 
9 |  |  | 7.2 (≈ 3.16 µg/mL) | CCN(CCOC)c1ccc(C)c2nc(-c3c(OC)cc(COC)cc3OC)c(C)cc12 | 
10 | 144 | 57 | 1.9 (≈ 0.845 µg/mL) | CCN(CC)c1ccc(OC)c2nc(-c3c(OC)cc(COC)cc3OC)c(Cl)cc12 | 
11 | 110 | 91 | 74 (≈ 31.4 µg/mL) | CCN(CC)c1ccc(OC)c2nc(-c3c(OC)cc(COC)cc3OC)c(C)cc12 | solubility [4]: > 100 µM; pKa [5]: 6.01; solubility [6]: 98.2 µM (≈ 41.7 µg/mL); solubility [7]: 71 µM (≈ 30.1 µg/mL); Activity [8]: Active; Activity [9]: Dose-dependent effect; Activity [10]: Dose-dependent effect; half-life [11]: 1.73 h; AUC [12]: 1.542 µg/mL/h; Vd [13]: 2.15 L/kg; clearance [14]: 44 mL/min/kg; Cmax [15]: 305 ng/mL; Tmax [16]: 0.5 h; AUC [17]: 0.845 µg/mL/h; bioavailability [18]: 16.4%; Kp at 1 h [19]: 0.61
12 | > 1000 |  | 2.9 (≈ 1.27 µg/mL) | CCN(CC)c1ccc(COC)c2nc(-c3c(OC)cc(COC)cc3OC)c(C)cc12 | 
13 | 132 | 63 | 11 (≈ 4.46 µg/mL) | CCN(CC)c1ccc(OC)c2nc(-c3c(OC)cc(C#N)cc3OC)c(C)cc12 | 
14 |  |  | 2 (≈ 0.873 µg/mL) | CCCN(CCC)c1ccc(C)c2nc(-c3c(OC)cc(COC)cc3OC)c(C)cc12 | 
15 |  |  | 1.7 (≈ 0.695 µg/mL) | CCN(CC)c1ccc(C)c2nc(-c3c(OC)cc(COC)cc3OC)c(C)cc12 | solubility [4]: > 100 µM; pKa [5]: 5.86; solubility [6]: 22 µM (≈ 8.99 µg/mL); solubility [7]: 2 µM (≈ 0.817 µg/mL)
16 | 67 | 22 | 3.7 (≈ 1.59 µg/mL) | CCN(CC)c1ccc(OC)c2nc(-c3c(Cl)cc(COC)cc3OC)c(C)cc12 | Activity [9]: Dose-dependent effect; Activity [10]: Dose-dependent effect; Activity [20]: Active; Activity [21]: Active
17 | 108 | 32 | 12.1 (≈ 5.31 µg/mL) | CCc1cc2c(N(CC)CC)ccc(OC)c2nc1-c1c(OC)cc(COC)cc1OC | 
18 | 99 | 43 | 17.3 (≈ 6.83 µg/mL) | CCN(CC)c1ccc(OC)c2nc(-c3c(OC)cc(C)cc3OC)c(C)cc12 | 
19 | 105 | 99 | < 0.2 | CCCN(CCC)c1ccc(OC)c2nc(-c3c(OC)cc(COC)cc3OC)c(C)cc12 | 
20 | 156 | 65 | 8.7 (≈ 4.2 µg/mL) | COCCN(CC(C)C)c1ccc(OC)c2nc(-c3c(OC)cc(COC)cc3OC)c(C)cc12 | 
21 | 288 | 259 | < 0.2 | CCN(CC)c1ccc(C(F)(F)F)c2nc(-c3c(OC)cc(COC)cc3OC)c(C)cc12 | 
22 |  |  | < 0.2 | CCN(CC)c1ccc(C)c2nc(-c3c(OC)cc(COC)cc3OC)c(Cl)cc12 | 
23 | 102 | 36 | 3.2 (≈ 1.34 µg/mL) | CCN(CC)c1ccc(C#N)c2nc(-c3c(OC)cc(COC)cc3OC)c(C)cc12 | solubility [4]: > 100 µM; pKa [5]: < 3; solubility [6]: 2.1 µM (≈ 0.881 µg/mL); solubility [7]: 4.2 µM (≈ 1.76 µg/mL)
